Source: PubChem (several laboratories)
NALP1 yeast inh: NALP1 inflammasome inhibitors in reconstituted yeast, colorimetric, S. cerevisiae, triplicate retest; S. cerevisiae NALP1/ASC/caspase-1 growth, X-gal OD620, 72 h; inhibition, % at 10 µM; 280,000 compounds, 0.61% hits; AID 2071, 2009; in the data active means inhibition mostly above about 24%, no sharp cut-off; inactive means mostly below about 32%
ALR inh: inhibitors of human ALR sulfhydryl oxidase, primary screen, biochemical, H2O2 detection, HRP-luminol luminescence, single point | FAD-linked sulfhydryl oxidase ALR (Homo sapiens), P55789 | purified ALR, DTT oxidation | inhibition, % (concentration not given with the values) | 290,000 compounds, 3.8% hits | AID 485317, 2010;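 active means mean replicate inhibition above about 79%, with every replicate also reaching it, limit read from the data; inconclusive means only one of the two criteria met; inactive means mean below limit and not every replicate reaching it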
Pemphigus Ab inh: inhibitors of pemphigus antibody binding to DSG3, primary screen, biochemical, bead-based, flow cytometry, scFv-GFP; Desmoglein-3 (Homo sapiens), P32926; DSG3-coupled beads, scFv-anti-DSG3-GFP binding; stronger effect = lower value; binding (percent of control), % at 10 µM; 310,000 compounds, 0.48% hits; AID 588358, 2011;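 active means binding more than 3 SD below its plate's average and above zero; inconclusive means below that plate limit but binding exactly zero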
Arrestin-AP2 inh: inhibitors of beta-arrestin/AP2 binding, primary screen, biochemical, GPCR trafficking, flow cytometry | beta-arrestin 1 C-terminal peptide binding to AP2 beta2-adaptin appendage (human) | FITC-arrestin peptide / GST-AP2 beads; AP2 beta2 appendage carries R879A mutation | inhibition, % at 10 µM | 340,000 compounds, 0.31% hits;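 active means inhibition above a set limit, near 3 SD of compounds lacking own fluorescence, cut at about 54% in these data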;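 further: plate controls were DMSO wells for no effect and 5 µM unlabelled arrestin peptide for full effect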
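Test system: GST-tagged AP2 beta2-adaptin appendage (R879A) on 4 µm glutathione beads; also added: fluorescein-tagged arrestin peptide at 50 nM final; timing: 12 min plus 1 h, RT; signal: flow cytometry, FL1 (488/535 nm); read-out: percent drop in bead-associated FITC signal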
NLRP3 yeast inh: NALP3 inflammasome inhibitors in reconstituted yeast, primary screen, luminescence, uHTS | Yeast reconstituted NLRP3/ASC/caspase-1, beta-gal luminescence, 24 h | inhibition, % at 10 µM | 330,000 compounds, 0.39% hits;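 active means inhibition of 50% or more; inactive means inhibition below 50%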;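 further: plate controls were induced DMSO wells for no effect and uninduced yeast grown without galactose for full effect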
PolyA inhibitor: polyadenylation inhibitors in yeast reporter cells, primary screen, luminescence, S. cerevisiae | S. cerevisiae SKY197-pL101 polyadenylation reporter, beta-gal luminescence; efflux-impaired pdr1/pdr3 knockout yeast; score 100 = 6 SD above DMSO | activity score, % at 12 µM | 300,000 compounds, 0.02% hits;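 active means lowest replicate activity score at least 50, where 100 means six control SD above control mean; inconclusive means lowest score under 50 but half or more replicates reach 50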;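 further: yeast exposed to compound for 9 h at 30 °C; higher score means more reporter readthrough which indicates perturbed polyadenylation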
* = called active by the depositor; ? = inconclusive; / = no result shown. This is a sample that favours compounds with a hit; in the whole collection about 4.6% have one here.

SMILES	NALP1 yeast inh	ALR inh	Pemphigus Ab inh	Arrestin-AP2 inh	NLRP3 yeast inh	PolyA inhibitor
COCCN(Cc1ccccc1)C(=O)c1cccc(S(=O)(=O)N2CCN(Cc3ccccc3)CC2)c1	/	/	104	/	/	/
COc1ccccc1C(=O)NC(=O)CSc1ccc(C)c(C)c1	/	97*	/	-1	16	/
C[C@@H]1CN([C@@H](C)CO)S(=O)(=O)c2ccc(Br)cc2O[C@@H]1CN(C)C(=O)C1CC1	/	/	84*	/	/	/
C/C(=N\NC(=O)COc1cccc(Br)c1)c1ccc2c(c1)OCCO2	/	9	/	5	23	/
O=S(=O)(c1cccs1)N1CCN(CC(O)COC2CCCc3ccccc32)CC1 (stereo not given)	12	-13	100	7	12	-15
O=C(Nc1nc2c(s1)CCc1ccccc1-2)c1cccs1	1	-25	112	26	38	-25
COc1ccc(N2CCN(CC(O)COc3c(OC)cccc3OC)CC2)cc1 (stereo not given)	23	43	98	11	21	13
O=c1cc(-c2ccccc2)nc(Sc2ccc([N+](=O)[O-])cc2[N+](=O)[O-])[nH]1	/	16	81*	39	14	-13
CCCCC(=O)NN(C)c1nc(-c2ccccc2)nnc1C(F)(F)F	-2	2	105	8	23	4
CCc1ccc(C2NC(C(=O)O)CS2)cc1 (stereo not given)	50*	/	/	/	/	/
CC(=O)Nc1ccc(S(=O)(=O)NNC(=O)c2cccc(Cl)c2)cc1	13	99*	88	-1	5	-18
CCN1C(=O)/C(=C\N2CCCc3ccccc32)SC1=S	12	-2	104	-3	-9	-3
Clc1cccc(CSc2nnc(-c3cccnc3)n2Cc2ccco2)c1	8	3	95	2	-3	-8
CNC(=S)N(CCc1c(C)[nH]c2ccc(F)cc12)Cc1cccnc1	7	97*	93	27	-1	4
O=C(NNC(=O)c1ccc(Br)o1)c1csc(N2CCOCC2)n1	/	3	99	3	16	/
CNc1ccc(C2(O)C(=O)c3ccccc3C2=O)cc1	27	83*	102	4	1	10
CC(C)n1c(-c2ccc(C(C)(C)C)cc2)n[nH]c1=S	-9	82*	106	-3	16	-7
COc1ccc(S(=O)(=O)/N=C2/NC(=O)/C(=C/c3ccco3)S2)cc1	24	99*	97	4	11	14
c1ccc(CSc2nc3ncccn3n2)cc1	/	/	/	4	27	/
O=S(=O)(c1cc(-c2nnc(-c3ccc(Br)cc3)o2)ccc1Br)N1CCCCCC1	8	-4	74*	-3	5	1
O=C(Nc1cccnc1)c1ccc(Cl)c(Cl)c1	10	-11	95	11	34	1
Cc1ccc(NC(=O)CSc2nc(O)cc(=O)n2C)cc1	3	99*	90	3	-17	-11
Oc1ccc(Br)cc1-c1ccn[nH]1	39	15	97	35	14	20
COc1cc(NC(=O)CSCc2ccccc2)c(C(=O)O)cc1OC	11	76*	118	5	0	-2
Oc1ccc(Br)cc1-c1cc(-c2ccco2)[nH]n1	8	92*	/	-4	-6	3
SMILES	NALP1 yeast inh	ALR inh	Pemphigus Ab inh	Arrestin-AP2 inh	NLRP3 yeast inh	PolyA inhibitor
CCOc1ccc(NC(=O)CSc2nnc(C3CC3)n2N)cc1	7	98*	103	-1	8	6
N#C/C(=N\Nc1c(Cl)cccc1Cl)C(=O)NN	-15	98*	/	-3	8	-14
O=C(NNC(=S)NC1CCCCC1)c1ccccc1O	8	97*	107	5	9	21
COc1cc(/C=N/NC(=O)c2cccc(NC(=O)c3ccccc3C)c2)ccc1O	-18	95*	/	-4	10	14
CCc1ccc(Oc2nnnn2-c2ccc(C(N)=O)cc2)cc1	3	-3	103	-11	-9	2
COCCNC(=O)COC(=O)/C=C/c1cnc2ccccc2n1	-3	-10	101	0	-2	-7
c1coc(CNc2nc3ccccc3n2CCN2CCOCC2)c1	-13	29	105	3	-3	-7
COc1ccccc1NC(=O)CSc1nc2c(sc3ccccc32)c(=O)n1CCN(C)C	22	99*	102	2	5	5
N#CCC(=O)Nc1ccc(C(=O)OCC(=O)NC(=O)Nc2ccc3c(c2)OCCO3)cc1	/	99*	107	-4	16	/
Cc1noc(C)c1CSCC(=O)Nc1cc(S(=O)(=O)N2CCOCC2)ccc1OCC(F)(F)F	/	-6	76*	8	17	9
COc1cc(/C=C/C(=O)O)cc(S(=O)(=O)NNC(=O)c2ccc3c(c2)OCO3)c1OC	/	90*	123	6	8	/
CCOc1cc(/C=C2\SC(=S)N(NS(=O)(=O)c3ccc(C)cc3)C2=O)ccc1O	/	99*	102	53	-11	-3
CNc1nc(NC)c2cn[nH]c2n1	/	/	112	20	/	/
CCCn1c(N)c(N(CCOC)C(=O)COC(=O)COc2c(C)cc(C)cc2C)c(=O)[nH]c1=O	/	/	99	/	/	/
COc1ccc(CCNCC(=O)Nc2ccc(C)c(S(=O)(=O)N(C)C)c2)cc1OC	36*	4	96	-21	11	-4
O=C(Nc1ccccc1C(=O)Nc1ccccc1C(=O)O)c1ccccc1	9	97*	93	1	18	2
CCC(Sc1ncnc2c1nnn2-c1ccc(F)cc1)C(=O)OC (stereo not given)	8	96*	100	1	25	-9
O=C(CC(O)(CC(=O)OCc1ccccc1)C(=O)OCc1ccccc1)OCc1ccccc1	/	/	134	7	/	/
O=[N+]([O-])c1ccc(Cl)c(/C=N/n2c(COc3ccccc3)n[nH]c2=S)c1	9	96*	83	-3	9	20
Cc1ccccc1OCC(=O)Nc1ccc2[nH]ncc2c1	16	-4	97	0	15	-5
